Source: ChEMBL document CHEMBL1143997, “Further structural optimization of cis-(6-benzhydryl-piperidin-3-yl)-benzylamine and 1,4-diazabicyclo[3.3.1]nonane derivatives by introducing an exocyclic hydroxyl group: interaction with dopamine, serotonin, and norepinephrine transporters” (Bioorg Med Chem, 2008)
pKi: −log10 of the molar value.

Columns and labels:
[1] = molecular target: T1, Sodium-dependent dopamine transporter (Rattus norvegicus, UniProt P23977); assay: Displacement of [3H]WIN-from DAT in rat striatum
Method in brief: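 Compounds dissolved in DMSO, diluted in 10% DMSO, final 0.5% DMSO. At least five concentrations in triplicate spaced around IC50. IC50 from nonlinear curve fitting, converted to Ki by Cheng-Prusoff. Mean ± SEM of 3–8 independent experiments.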

[2] = molecular target: Sodium-dependent dopamine transporter (Rattus norvegicus) (UniProt P23977); assay: Ratio of [3H]DA uptake to [3H]WIN-binding to DAT in rat brain; format: tissue-based
Rattus norvegicus [3] = species: Rattus norvegicus; assay: Ratio of Ki for NET to Ki for DAT in rat brain; format: tissue-based
[4] = molecular target: T1, Sodium-dependent dopamine transporter; assay: Inhibition of [3H]dopamine uptake in DAT in rat striatum; format: tissue-based
Method in brief: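 Rat striatal tissue; [3H]DA accumulation measured. Nonspecific uptake defined with 100 uM cocaine. Compounds dissolved in DMSO, final 0.5% DMSO. At least five triplicate concentrations spaced around IC50. Nonlinear curve fit, with Ki from Cheng-Prusoff. Mean ± SEM of 3–8 independent experiments done in triplicate.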

Rattus norvegicus [5] = species: Rattus norvegicus; assay: Ratio of Ki for SERT to Ki for DAT in rat brain; format: tissue-based
[6] = molecular target: Sodium-dependent serotonin transporter (Rattus norvegicus, UniProt P31652); assay: Inhibition of [3H]5HT uptake in SERT in rat cerebral cortex; format: tissue-based
Method in brief: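 Rat cerebral cortex; [3H]5-HT accumulation measured. Nonspecific uptake defined with 10 uM citalopram. Compounds dissolved in DMSO, final 0.5% DMSO. At least five triplicate concentrations spaced around IC50. Nonlinear fit, with Ki by Cheng-Prusoff. Mean ± SEM of 3–8 independent experiments in triplicate.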

[7] = molecular target: Norepinephrine transporter (Rattus norvegicus, UniProt Q9WTR4); assay: Inhibition of [3H]NE uptake in NET in rat cerebral cortex; format: tissue-based
Sequence of Norepinephrine transporter (Q9WTR4 whole entry): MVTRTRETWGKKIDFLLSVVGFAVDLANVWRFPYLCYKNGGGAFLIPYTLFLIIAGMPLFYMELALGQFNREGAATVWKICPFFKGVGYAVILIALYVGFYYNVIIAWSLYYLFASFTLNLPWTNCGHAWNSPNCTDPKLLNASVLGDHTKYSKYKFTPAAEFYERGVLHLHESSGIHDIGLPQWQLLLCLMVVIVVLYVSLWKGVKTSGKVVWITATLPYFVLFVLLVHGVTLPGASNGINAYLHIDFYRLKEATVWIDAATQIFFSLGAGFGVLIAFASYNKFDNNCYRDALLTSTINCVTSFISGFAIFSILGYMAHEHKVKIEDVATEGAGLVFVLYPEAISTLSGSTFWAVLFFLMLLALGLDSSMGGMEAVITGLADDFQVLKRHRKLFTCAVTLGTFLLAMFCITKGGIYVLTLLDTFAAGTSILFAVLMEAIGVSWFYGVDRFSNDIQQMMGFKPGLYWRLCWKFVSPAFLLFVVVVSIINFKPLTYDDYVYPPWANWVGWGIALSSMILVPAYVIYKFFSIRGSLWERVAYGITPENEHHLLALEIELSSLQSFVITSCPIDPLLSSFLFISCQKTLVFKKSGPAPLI

Sequence of Sodium-dependent serotonin transporter (P31652 whole entry): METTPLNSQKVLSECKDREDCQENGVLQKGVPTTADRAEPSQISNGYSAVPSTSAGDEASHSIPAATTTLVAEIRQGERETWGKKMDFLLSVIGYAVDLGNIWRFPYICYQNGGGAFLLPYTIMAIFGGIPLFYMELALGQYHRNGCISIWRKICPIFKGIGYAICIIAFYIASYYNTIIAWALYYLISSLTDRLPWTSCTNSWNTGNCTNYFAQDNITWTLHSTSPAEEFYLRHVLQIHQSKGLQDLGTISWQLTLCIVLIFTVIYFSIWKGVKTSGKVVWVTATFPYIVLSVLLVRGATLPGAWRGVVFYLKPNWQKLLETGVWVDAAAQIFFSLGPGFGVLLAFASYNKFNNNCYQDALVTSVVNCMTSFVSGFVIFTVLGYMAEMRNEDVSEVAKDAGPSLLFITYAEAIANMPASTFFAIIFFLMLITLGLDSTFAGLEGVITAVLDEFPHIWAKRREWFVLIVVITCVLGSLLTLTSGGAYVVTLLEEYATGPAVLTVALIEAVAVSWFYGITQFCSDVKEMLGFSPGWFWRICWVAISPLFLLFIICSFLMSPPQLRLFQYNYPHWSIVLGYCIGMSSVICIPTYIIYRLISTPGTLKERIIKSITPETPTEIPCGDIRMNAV
T1 sequence (P23977 whole entry): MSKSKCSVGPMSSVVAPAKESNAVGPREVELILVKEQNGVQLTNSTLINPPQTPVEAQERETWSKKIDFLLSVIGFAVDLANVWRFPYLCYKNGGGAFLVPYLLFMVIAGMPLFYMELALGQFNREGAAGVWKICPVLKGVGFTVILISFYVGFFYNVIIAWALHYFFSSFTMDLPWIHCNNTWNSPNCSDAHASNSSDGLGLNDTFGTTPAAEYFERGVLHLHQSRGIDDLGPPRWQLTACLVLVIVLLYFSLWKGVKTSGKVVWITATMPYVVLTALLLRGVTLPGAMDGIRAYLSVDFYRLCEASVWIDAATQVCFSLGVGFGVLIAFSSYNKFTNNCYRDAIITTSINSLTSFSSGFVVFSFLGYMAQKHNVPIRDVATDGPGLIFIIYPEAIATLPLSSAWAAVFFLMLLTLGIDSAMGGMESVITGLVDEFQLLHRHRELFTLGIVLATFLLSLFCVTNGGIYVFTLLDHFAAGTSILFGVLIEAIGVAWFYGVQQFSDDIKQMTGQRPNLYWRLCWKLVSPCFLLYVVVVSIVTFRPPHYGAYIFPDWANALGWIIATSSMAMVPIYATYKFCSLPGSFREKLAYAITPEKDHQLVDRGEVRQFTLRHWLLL
Sequence of Sodium-dependent dopamine transporter (Rattus norvegicus) (P23977 whole entry): as above

## O[C@@H](CN1CCN2C[C@@H]1CC[C@H]2C(c1ccccc1)c1ccccc1)c1ccc(F)cc1
[1]
  pKi: 6.85
[2]
  Ratio Ki: 0.46
Rattus norvegicus [3]
  Ratio Ki: 4.7
[4]
  pKi: 7.18
Rattus norvegicus [5]
  Ratio Ki: 111
[6]
  pKi: 5.13
[7]
  pKi: 6.50

## O[C@@H](Cc1ccccc1)CN1CCN2C[C@@H]1CC[C@H]2C(c1ccccc1)c1ccccc1
[1]
  pKi: 7.33
[2]
  Ratio Ki: 0.35
Rattus norvegicus [3]
  Ratio Ki: 15.4
[4]
  pKi: 7.77
Rattus norvegicus [5]
  Ratio Ki: 615
[6]
  pKi: 4.99
[7]
  pKi: 6.59

## O[C@H](Cc1ccccc1)CN1CCN2C[C@@H]1CC[C@H]2C(c1ccccc1)c1ccccc1
[1]
  pKi: 6.83
[2]
  Ratio Ki: 0.56
Rattus norvegicus [3]
  Ratio Ki: 8.8
[4]
  pKi: 7.08
Rattus norvegicus [5]
  Ratio Ki: 135
[6]
  pKi: 4.95
[7]
  pKi: 6.14

## O[C@H](CN[C@H]1CC[C@@H](C(c2ccccc2)c2ccccc2)NC1)Cc1ccccc1
[1]
  pKi: 7.54
[2]
  Ratio Ki: 0.87
Rattus norvegicus [3]
  Ratio Ki: 9.1
Rattus norvegicus [5]
  Ratio Ki: 103
[6]
  pKi: 5.59
[7]
  pKi: 6.64

## O[C@H](CCN1CCN2C[C@@H]1CC[C@H]2C(c1ccccc1)c1ccccc1)c1ccc(F)cc1
[1]
  pKi: 7.70
[2]
  Ratio Ki: 2.1
Rattus norvegicus [3]
  Ratio Ki: 9.2
[4]
  pKi: 7.38
Rattus norvegicus [5]
  Ratio Ki: 284
[6]
  pKi: 4.93
[7]
  pKi: 6.41

## O[C@H](CN1CCN2C[C@@H]1CC[C@H]2C(c1ccccc1)c1ccccc1)c1ccccc1
[1]
  pKi: 5.98
[2]
  Ratio Ki: 0.25
Rattus norvegicus [3]
  Ratio Ki: 6.5
[4]
  pKi: 6.58
Rattus norvegicus [5]
  Ratio Ki: 35.7
[6]
  pKi: 5.02
[7]
  pKi: 5.76

## N#Cc1ccc(CN[C@H]2CC[C@@H](C(c3ccccc3)c3ccccc3)NC2)cc1
[1]
  pKi: 7.95
[4]
  pKi: 8.04

## COc1ccc(CN2CCN3C[C@@H]2CC[C@H]3C(c2ccccc2)c2ccccc2)cc1
[1]
  pKi: 7.65
[4]
  pKi: 7.74

## O[C@@H](CN[C@H]1CC[C@@H](C(c2ccccc2)c2ccccc2)NC1)c1ccc(F)cc1
Rattus norvegicus [3]
  Ratio Ki: 6
Rattus norvegicus [5]
  Ratio Ki: 12.2
[6]
  pKi: 5.54
[7]
  pKi: 5.84

## O[C@@H](CCN1CCN2C[C@@H]1CC[C@H]2C(c1ccccc1)c1ccccc1)c1ccc(F)cc1
[1]
  pKi: 7.87
[2]
  Ratio Ki: 0.63
Rattus norvegicus [3]
  Ratio Ki: 48.4
[4]
  pKi: 8.06
Rattus norvegicus [5]
  Ratio Ki: 172
[6]
  pKi: 5.83
[7]
  pKi: 6.38

## O[C@H](CN1CCN2C[C@@H]1CC[C@H]2C(c1ccccc1)c1ccccc1)c1ccc(F)cc1
[1]
  pKi: 6.19
[2]
  Ratio Ki: 0.24
Rattus norvegicus [3]
  Ratio Ki: 4.5
[4]
  pKi: 6.80
Rattus norvegicus [5]
  Ratio Ki: 45.9
[6]
  pKi: 5.13
[7]
  pKi: 6.14

## O[C@@H](CN[C@H]1CC[C@@H](C(c2ccccc2)c2ccccc2)NC1)Cc1ccccc1
[2]
  Ratio Ki: 0.78
[4]
  pKi: 7.97
[6]
  pKi: 5.86
[7]
  pKi: 6.77

## O[C@@H](CN1CCN2C[C@@H]1CC[C@H]2C(c1ccccc1)c1ccccc1)c1ccccc1
[1]
  pKi: 6.64
[2]
  Ratio Ki: 0.89
Rattus norvegicus [3]
  Ratio Ki: 4.6
[4]
  pKi: 6.69
Rattus norvegicus [5]
  Ratio Ki: 63.2
[6]
  pKi: 4.89
[7]
  pKi: 6.02
